Measured values: publication PMC11937985 (Journal of Clinical Pharmacology, 2024)
Like-named read-outs stand apart in the source and are kept apart here.

Experiments:
[1] = fezolinetant 45 mg, pooled 12-week data, cited from earlier work
[2] = format: in vivo, human
[3] = Safety and tolerability assessment in the phase 1 study; format: in vivo, human
Method in brief: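 Healthy postmenopausal smokers and nonsmokers received oral test compound 30 mg on Day 1 after a 10-h fast. Oral fluvoxamine 50 mg was given on Day 3 evening, twice daily on Days 4–9, and on Day 10 morning. On Day 7 the test compound was co-dosed fasted. AEs were recorded from consent to end of study, in all subjects dosed at least once.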

[4] = 20‐ to 60‐mg dose range; cited from earlier work
[5] = format: in vitro ADME, human; conditions: preliminary assay; rate of degradation could not be determined precisely
[6] = fezolinetant + fluvoxamine vs fezolinetant alone

## Cc1nsc(-c2nnc3n2CCN(C(=O)c2ccc(F)cc2)[C@@H]3C)n1 [Fezolinetant]
[1]; current smokers
  LS mean difference in VMS frequency versus placebo: −3.48
[1]; former/never smokers
  LS mean difference in VMS frequency versus placebo: −2.32
[2]; female, human, plasma, oral, 30 mg
  Tmax: 1 h
[2]; fezolinetant 30 mg + fluvoxamine, nonsmoker n = 9
  tmax, Median [min–max]: 1.50 [1.00‐4.00] h
[2]; fezolinetant 30 mg + fluvoxamine, smoker n = 9
  tmax, Median [min–max]: 1.50 [1.48‐4.00] h
[2]; fezolinetant 30 mg alone, nonsmoker n = 9
  tmax, Median [min–max]: 1.00 [0.983‐2.00] h
[2]; fezolinetant 30 mg alone, smoker n = 9
  tmax, Median [min–max]: 1.00 [1.00‐1.50] h
[2]; [6]
  increase in half-life on co-administration with fluvoxamine: ~5.6 fold
  increase in total exposure on co-administration with fluvoxamine: approximately 9 fold
[2]; smokers vs nonsmokers
  exposure decrease by smoking: about 50%
[3]; all treatment periods, 18 TEAEs, 18 subjects enrolled
  subjects with TEAEs, overall: 44.4%
[3]; single oral 30-mg dose of fezolinetant co-administered with fluvoxamine, healthy postmenopausal women
  safety and tolerability: safe and well tolerated
[4]
  dose dependence of Cmax and total exposure (AUC): increased linearly
[5]
  metabolic stability: highly stable

## COCCCC/C(=N\OCCN)c1ccc(C(F)(F)F)cc1 [fluvoxamine]
[3]; 18 subjects
  dizziness (TEAE), subjects reporting: one subject
  erythema (TEAE), subjects reporting: 11.1%
  orthostatic intolerance (TEAE), subjects reporting: one subject
  subjects with TEAE considered drug related by the investigator: 5.6%
